According to PMC12618243 (Nature Structural & Molecular Biology, 2025):
Like-named read-outs stand apart in the source and are kept apart here.

Tests used:
OSH6 [1] = target: T1, OSH6 (Saccharomyces cerevisiae, UniProt Q02201); experiment: ITC binding of IST2 peptides to OSH6; parameters: species or system S. cerevisiae; settings: R750A peptide, Extended Data Fig. 7l
T1 sequence (Q02201 1-448): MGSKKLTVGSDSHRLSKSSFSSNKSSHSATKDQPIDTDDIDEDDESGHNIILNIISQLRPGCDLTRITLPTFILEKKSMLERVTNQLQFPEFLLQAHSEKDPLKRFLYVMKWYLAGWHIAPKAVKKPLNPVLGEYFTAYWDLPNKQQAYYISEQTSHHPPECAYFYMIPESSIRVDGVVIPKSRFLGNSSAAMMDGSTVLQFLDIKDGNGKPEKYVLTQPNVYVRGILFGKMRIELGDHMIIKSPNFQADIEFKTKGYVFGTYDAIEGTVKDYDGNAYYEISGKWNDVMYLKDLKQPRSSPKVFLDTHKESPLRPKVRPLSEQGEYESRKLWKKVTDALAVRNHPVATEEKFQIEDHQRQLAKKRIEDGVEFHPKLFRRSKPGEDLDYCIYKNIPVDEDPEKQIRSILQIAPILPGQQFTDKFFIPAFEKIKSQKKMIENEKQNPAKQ

OSH6 [2] = target: T1, OSH6; experiment: Pulldown of OSH6 by GST-tagged IST2 peptides; type: binding, S. cerevisiae
How it was run: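 GST-tagged IST2 peptides (OSH6-binding epitope, varying length) expressed in E. coli BL21 (0.3 mM IPTG at OD600 0.8, 25 °C, 2.5 h). Coated beads incubated with 5 µM (final) OSH6 plus BSA, 1 h, 4 °C. Beads washed without BSA, taken into SDS sample buffer.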

[3] = target: T2, OSH6 purified from E. coli (S. cerevisiae, UniProt Q02201 1-448); experiment: pull-down
T2 sequence: T1 sequence (Q02201 1-448)

MSP2N2 = experiment: SEC of OSH6 with scaffold protein MSP2N2 in absence of lipids; type: binding; settings: no lipids, 1.2× molar excess MSP2N2, 30 min, performed once
cryo-EM structure [4] = target: the molecule itself; experiment: cryo-EM structure
cryo-EM structure [5] = target: the molecule itself; experiment: cryo-EM structure; remark: listed apart in the source
[6] = system: S. cerevisiae ist2;psd1-KO strain (AWY327); experiment: Yeast complementation; type: cell-based; settings: 2% galactose, 30 °C, 3–4 days
OSH6 [7] = target: T1, OSH6; experiment: SEC coelution of IST2fl and OSH6; type: binding, S. cerevisiae
[8] = cited from earlier work

With “Substitution of R750 to alanine: peptide encompassing residues 732-761 of IST2 carrying the mutation R750A (ITC) (VAGATLPETIPTSKNYYLAFDEDGKSIRDA; UniProt P38250 732-761, looked up, fragment R750A)” the “Binding to OSH6 by ITC (in words)” value (OSH6 [1]) was “severely compromise binding to OSH6” and the “OSH6 interaction in pulldown (in words)” value (OSH6 [2]) was “severely compromise binding to OSH6”.

VAGATLPETIPTSKNYYLRFDEDGKSIR [GST fusion of the IST2 peptide encompassing residues 732-759]: binds [3].

B1: OSH6: soluble lipid transfer protein, PS–PtdIns4P exchanger of S. cerevisiae (protein)
chain: T1 sequence (Q02201 1-448)
modifications: left off: GST, N-terminal, cleaved
With B1 the “Interaction with isolated scaffold protein (in words)” value (MSP2N2) was “nor did we detect interactions with the isolated scaffold protein”.

B2: IST2 containing residues 1-716 (domain or fragment)
chain: MSQTITSLDPNCVIVFNKTSSANEKSLNVEFKRLNIHSIIEPGHDLQTSYAFIRIHQDNAKPLFSFLQNLDFIESIIPYHDTELSDDLHKLISISKSKILEAPKQYELYNLSNLTNNPKQSLYFAFLQNYIKWLIPFSFFGLSIRFLSNFTYEFNSTYSLFAILWTLSFTAFWLYKYEPFWSDRLSKYSSFSTIEFLQDKQKAQKKASSVIMLKKCCFIPVALLFGAILLSFQLYCFALEIFIKQIYNGPMISILSFLPTILICTFTPVLTVIYNKYFVEPMTKWENHSSVVNAKKSKEAKNFVIIFLSSYVPLLITLFLYLPMGHLLTAEIRTKVFNAFSILARLPTHDSDFIIDTKRYEDQFFYFIVINQLIQFSMENFVPSLVSIAQQKINGPNPNFVKAESEIGKAQLSSSDMKIWSKVKSYQTDPWGATFDLDANFKKLLLQFGYLVMFSTIWPLAPFICLIVNLIVYQVDLRKAVLYSKPEYFPFPIYDKPSSVSNTQKLTVGLWNSVLVMFSILGCVITATLTYMYQSCNIPGVGAHTSIHTNKAWYLANPINHSWINIVLYAVFIEHVSVAIFFLFSSILKSSHDDVANGIVPKHVVNVQNPPKQEVFEKIPSPEFNSNNEKELVQRKGSANEKLHQELGEKQPASSANGYEAHAATHANNDPSSLSSASSPSLSSSSSSSKTGVVKAVDNDTAGSAGKKPLATESTE
With B2 the “stoichiometry N” value (cryo-EM structure [4]) was 2.

B3: full-length IST2 (natural protein)
chain: MSQTITSLDPNCVIVFNKTSSANEKSLNVEFKRLNIHSIIEPGHDLQTSYAFIRIHQDNAKPLFSFLQNLDFIESIIPYHDTELSDDLHKLISISKSKILEAPKQYELYNLSNLTNNPKQSLYFAFLQNYIKWLIPFSFFGLSIRFLSNFTYEFNSTYSLFAILWTLSFTAFWLYKYEPFWSDRLSKYSSFSTIEFLQDKQKAQKKASSVIMLKKCCFIPVALLFGAILLSFQLYCFALEIFIKQIYNGPMISILSFLPTILICTFTPVLTVIYNKYFVEPMTKWENHSSVVNAKKSKEAKNFVIIFLSSYVPLLITLFLYLPMGHLLTAEIRTKVFNAFSILARLPTHDSDFIIDTKRYEDQFFYFIVINQLIQFSMENFVPSLVSIAQQKINGPNPNFVKAESEIGKAQLSSSDMKIWSKVKSYQTDPWGATFDLDANFKKLLLQFGYLVMFSTIWPLAPFICLIVNLIVYQVDLRKAVLYSKPEYFPFPIYDKPSSVSNTQKLTVGLWNSVLVMFSILGCVITATLTYMYQSCNIPGVGAHTSIHTNKAWYLANPINHSWINIVLYAVFIEHVSVAIFFLFSSILKSSHDDVANGIVPKHVVNVQNPPKQEVFEKIPSPEFNSNNEKELVQRKGSANEKLHQELGEKQPASSANGYEAHAATHANNDPSSLSSASSPSLSSSSSSSKTGVVKAVDNDTAGSAGKKPLATESTEKRNSLVKVPTVGSYGVAGATLPETIPTSKNYYLRFDEDGKSIRDAKSSAESSNATNNNTLGTESKLLPDGDAVDALSRKIDQIPKIAVTGGENNENTQAKDDAATKTPLIKDANIKPVVNAAVNDNQSKVSVATEQTKKTEVSTKNGPSRSISTKETKDSARPSNNNTTTTTTTDATQPHHHHHHHRHRDAGVKNVTNNSKTTESSSSSSAAKEKPKHKKGLLHKLKKKL
With B3 the “stoichiometry N” value (cryo-EM structure [5]) was 2.

B4: IST2: full-length wild-type IST2, 946 residues, S. cerevisiae (protein)
chain: B3 chain
modifications: left off: SBP, N-terminal, state not stated | myc, N-terminal, state not stated
For B4, the “Growth complementation (in words)” value [6] is listed as “growth deficit can be alleviated”, the “Coelution as a complex on SEC (in words)” value (OSH6 [7]) is listed as “coelute as a complex on size-exclusion chromatography” and the “Scrambling activity, previous publication (in words)” value [8] is listed as “refuting scrambling activity”.
